Reference: ChEMBL document CHEMBL4041548, “Ester Prodrugs of IHVR-19029 with Enhanced Oral Exposure and Prevention of Gastrointestinal Glucosidase Interaction” (ACS Med Chem Lett, 2017)
pEC50, pIC50: −log10 of the molar value. Active and inactive are the calls of the source. The calls are words filed in the database; no cut-off is given here.

Experiments:
[1] = Stability in simulated gastric fluid assessed as parent compound remaining at 5 uM measured after 4 hrs by LC-MS/MS analysis
Procedure, shortened: (§1)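 Chemical stability assessed by incubation in simulated gastric fluid and simulated intestinal fluid; percent of compound remaining was measured.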

Mus musculus [2] = assay: Prodrug activation in BALB/c mouse assessed as 3-(tert-butyl)-1-cyclohexyl-1-(6-((2R,3R,4R,5S)-3,4,5-trihydroxy-2-(hydroxymethyl)piperidin-1-yl)hexyl)urea Cmax at 5 mg/kg, iv as bolus administration by LC-MS/MS analysis; format: organism-based; parameters: dose 5 mg/kg, route intravenous; settings: in vivo
Procedure, shortened: (§2)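 Male BALB/c mice dosed with the prodrugs or the parent orally (25 or 100 mg/kg) or intravenously (5 mg/kg). The parent compound was quantified in plasma and PK parameters were derived from it. The first sampling point was 5 min post-dose, and prodrugs were tracked up to 4 h.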

Mus musculus [3] = assay: Prodrug activation in BALB/c mouse assessed as 3-(tert-butyl)-1-cyclohexyl-1-(6-((2R,3R,4R,5S)-3,4,5-trihydroxy-2-(hydroxymethyl)piperidin-1-yl)hexyl)urea Tmax at 5 mg/kg, iv as bolus administration by LC-MS/MS analysis; format: organism-based; settings: in vivo; procedure, shortened: as §2
Mus musculus [4] = assay: Prodrug activation in BALB/c mouse assessed as 3-(tert-butyl)-1-cyclohexyl-1-(6-((2R,3R,4R,5S)-3,4,5-trihydroxy-2-(hydroxymethyl)piperidin-1-yl)hexyl)urea half life at 25 mg/kg, po administered as single dose by LC-MS/MS analysis; format: organism-based; settings: in vivo; procedure, shortened: as §2
Bos taurus = organism: Bos taurus; assay: Inhibition of endoplasmic reticulum alpha-glucosidase in MDBK cells infected with Bovine Viral Diarrhea virus assessed as reduction in BVDV envelope glycoprotein E2 level at 3 to 100 uM by immunoblot analysis; format: cell-based
Procedure, shortened: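 MDBK cells infected with BVDV, then treated with various concentrations of the compounds. Cell lysates were run on SDS-PAGE and immunoblotted for the E2 envelope glycoprotein, looking for a mobility shift and lower intensity, with β-actin as internal control.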

Mus musculus [5] = assay: Prodrug activation in BALB/c mouse assessed as 3-(tert-butyl)-1-cyclohexyl-1-(6-((2R,3R,4R,5S)-3,4,5-trihydroxy-2-(hydroxymethyl)piperidin-1-yl)hexyl)urea Tmax at 100 mg/kg, po administered as single dose by LC-MS/MS analysis; format: organism-based; settings: in vivo; procedure, shortened: as §2
[6] = Inhibition of endoplasmic reticulum alpha-glucosidase in human Huh7.5 cells infected with DENV assessed as reduction in viral growth by measuring DENV RNA level by qRT-PCR method; format: cell-based
Procedure, shortened: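 Huh7.5 cells infected with dengue virus and treated with a concentration series of the compounds (n = 4). DENV RNA was quantified by qRT-PCR and the EC50 was calculated.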

[7] = Prodrug activation in human intestinal S9 fraction assessed as 3-(tert-butyl)-1-cyclohexyl-1-(6-((2R,3R,4R,5S)-3,4,5-trihydroxy-2-(hydroxymethyl)piperidin-1-yl)hexyl)urea formation by measuring prodrug remaining at 200 uM measured after 1 hr in presence or absence of NADPH by LC-MS/MS analysis; parameters: species or system Intestine; settings: s9, 1 h
Procedure, shortened: (§3)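 Compounds incubated with intestinal S9 fraction for 1 h. Percent prodrug remaining and percent conversion to the parent were measured.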

[8] = Half life in pooled human liver microsomes at 200 uM by LC-MS/MS analysis; format: ADME, microsome; settings: liver microsomes
Procedure, shortened: (§4)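 Prodrugs or parent incubated in pooled human or mouse liver microsomes for up to 60 min, with or without cofactor. Percent remaining and percent conversion to the parent were measured.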

[9] = Half life in pooled mouse liver microsomes at 200 uM by LC-MS/MS analysis; format: ADME, microsome; settings: liver microsomes; procedure, shortened: as §4
Mus musculus [10] = assay: Prodrug activation in BALB/c mouse assessed as 3-(tert-butyl)-1-cyclohexyl-1-(6-((2R,3R,4R,5S)-3,4,5-trihydroxy-2-(hydroxymethyl)piperidin-1-yl)hexyl)urea Tmax at 25 mg/kg, po administered as single dose by LC-MS/MS analysis; format: organism-based; settings: in vivo; procedure, shortened: as §2
Mus musculus [11] = assay: Prodrug activation in BALB/c mouse assessed as 3-(tert-butyl)-1-cyclohexyl-1-(6-((2R,3R,4R,5S)-3,4,5-trihydroxy-2-(hydroxymethyl)piperidin-1-yl)hexyl)urea half life at 5 mg/kg, iv as bolus administration by LC-MS/MS analysis; format: organism-based; settings: in vivo; procedure, shortened: as §2
[12] = Prodrug activation in mouse intestinal S9 fraction assessed as 3-(tert-butyl)-1-cyclohexyl-1-(6-((2R,3R,4R,5S)-3,4,5-trihydroxy-2-(hydroxymethyl)piperidin-1-yl)hexyl)urea formation by measuring prodrug remaining at 200 uM measured after 1 hr in presence or absence of NADPH by LC-MS/MS analysis; parameters: species or system Intestine; settings: s9, 1 h; procedure, shortened: as §3
[13] = Inhibition of pig liver endoplasmic reticulum alpha glucosidase-2 using 4-methylumbelliferyl-alpha-D-glucoside as substrate measured after 60 mins by fluorescence analysis; parameters: species or system Sus scrofa
[14] = Apparent permeability of the compound across basolateral side to apical side in human Caco2 cells assessed as drug recovery at 5 uM measured after 2 hrs by LC-MS/MS analysis; format: ADME, cell-based; settings: Caco-2, read-out: Drug recovery
Mus musculus [15] = assay: Prodrug activation in BALB/c mouse assessed as 3-(tert-butyl)-1-cyclohexyl-1-(6-((2R,3R,4R,5S)-3,4,5-trihydroxy-2-(hydroxymethyl)piperidin-1-yl)hexyl)urea AUC(0 to infinity) at 25 mg/kg, po administered as single dose by LC-MS/MS analysis; format: organism-based; parameters: dose 25 mg/kg, time infinity, route oral; settings: in vivo
[16] = Metabolic stability in pooled mouse liver microsomes assessed as parent compound remaining at 200 uM measured after 60 mins in presence of NADPH and UDPGA by LC-MS/MS analysis; format: ADME, microsome; settings: read-out: Stability; procedure, shortened: as §4
[17] = Stability in simulated intestinal fluid assessed as parent compound remaining at 5 uM measured after 4 hrs by LC-MS/MS analysis; procedure, shortened: as §1
[18] = Metabolic stability in human plasma assessed as parent compound remaining at 5 uM measured after 2 hrs by LC-MS/MS analysis; format: ADME, cell-free; settings: read-out: Stability
Procedure, shortened: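 Compounds incubated in human or mouse plasma for 2 h. Percent remaining and percent conversion to the parent were determined.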

[19] = Inhibition of pig liver endoplasmic reticulum alpha glucosidase-1 using 4-methylumbelliferyl-alpha-D-glucoside as substrate measured after 90 mins by fluorescence analysis; parameters: species or system Sus scrofa
Mus musculus [20] = assay: Prodrug activation in BALB/c mouse assessed as 3-(tert-butyl)-1-cyclohexyl-1-(6-((2R,3R,4R,5S)-3,4,5-trihydroxy-2-(hydroxymethyl)piperidin-1-yl)hexyl)urea Cmax at 100 mg/kg, po administered as single dose by LC-MS/MS analysis; format: organism-based; parameters: dose 100 mg/kg, route oral; settings: in vivo; procedure, shortened: as §2
[21] = Metabolic stability in pooled mouse liver microsomes assessed as parent compound remaining at 200 uM measured after 60 mins by LC-MS/MS analysis; format: ADME, microsome; settings: liver microsomes, read-out: Stability; procedure, shortened: as §4
[22] = Metabolic stability in pooled human liver microsomes assessed as parent compound remaining at 200 uM measured after 60 mins in presence of NADPH and UDPGA by LC-MS/MS analysis; format: ADME, microsome; settings: read-out: Stability; procedure, shortened: as §4
[23] = Prodrug activation in simulated gastric fluid assessed as 3-(tert-butyl)-1-cyclohexyl-1-(6-((2R,3R,4R,5S)-3,4,5-trihydroxy-2-(hydroxymethyl)piperidin-1-yl)hexyl)urea formation at 5 uM measured after 4 hrs by LC-MS/MS analysis; procedure, shortened: as §1
Mus musculus [24] = assay: Prodrug activation in BALB/c mouse assessed as 3-(tert-butyl)-1-cyclohexyl-1-(6-((2R,3R,4R,5S)-3,4,5-trihydroxy-2-(hydroxymethyl)piperidin-1-yl)hexyl)urea half life at 100 mg/kg, po administered as single dose by LC-MS/MS analysis; format: organism-based; settings: in vivo; procedure, shortened: as §2

CC(C)C(=O)OC[C@@H]1[C@@H](OC(=O)C(C)C)[C@H](OC(=O)C(C)C)[C@@H](OC(=O)C(C)C)CN1CCCCCCN(C(=O)NC(C)(C)C)C1CCCCC1
Stability [1]: 108% | Cmax (Mus musculus [2]): 1213 ng/mL | Tmax (Mus musculus [3]): 4.98 min | t1/2 (Mus musculus [4]): 34.8 min | inhibition (Bos taurus): Active | Tmax (Mus musculus [5]): 30 min | pEC50 [6]: 4.02 | Stability [7]: < 50% | half-life at 200 µM [8]: 10 min | half-life at 200 µM [9]: 14 min | Tmax (Mus musculus [10]): 30 min | t1/2 (Mus musculus [11]): 75 min | Stability [12]: < 50% | pIC50 [13]: < 4.00 | recovery at 2 h, 5 µM [14]: < 60% | AUC (Mus musculus [15]): 197 ng·mL·h | remaining at 1 h, 200 µM [16]: 5% | Stability [17]: 90% | remaining at 2 h, 5 µM [18]: 100% | pIC50 [19]: < 4.10 | Cmax (Mus musculus [20]): 195 ng/mL | remaining at 1 h, 200 µM [21]: 7% | remaining at 1 h, 200 µM [22]: 2% | Drug metabolism [23]: 0% | t1/2 (Mus musculus [24]): 70.8 min

CC(=O)OC[C@@H]1[C@@H](OC(C)=O)[C@H](OC(C)=O)[C@@H](OC(C)=O)CN1CCCCCCN(C(=O)NC(C)(C)C)C1CCCCC1
Stability [1]: 94% | Cmax (Mus musculus [2]): 463 ng/mL | Tmax (Mus musculus [3]): 15 min | t1/2 (Mus musculus [4]): 84 min | inhibition (Bos taurus): Active | Tmax (Mus musculus [5]): 15 min | pEC50 [6]: 4.81 | Stability [7]: < 50% | half-life at 200 µM [8]: 3 min | half-life at 200 µM [9]: 2 min | Tmax (Mus musculus [10]): 15 min | t1/2 (Mus musculus [11]): 66.6 min | Stability [12]: < 50% | pIC50 [13]: < 4.00 | recovery at 2 h, 5 µM [14]: 42% | AUC (Mus musculus [15]): 359 ng·mL·h | remaining at 1 h, 200 µM [16]: 0% | Stability [17]: 91% | remaining at 2 h, 5 µM [18]: 84% | pIC50 [19]: < 4.10 | Cmax (Mus musculus [20]): 1597 ng/mL | remaining at 1 h, 200 µM [21]: 0% | remaining at 1 h, 200 µM [22]: 0% | Drug metabolism [23]: 0% | t1/2 (Mus musculus [24]): 43.2 min

CCCC(=O)OC[C@@H]1[C@@H](OC(=O)CCC)[C@H](OC(=O)CCC)[C@@H](OC(=O)CCC)CN1CCCCCCN(C(=O)NC(C)(C)C)C1CCCCC1
Stability [1]: 89% | Cmax (Mus musculus [2]): 15733 ng/mL | Tmax (Mus musculus [3]): 4.98 min | t1/2 (Mus musculus [4]): 103 min | inhibition (Bos taurus): Active | Tmax (Mus musculus [5]): 30 min | pEC50 [6]: 4.79 | Stability [7]: < 50% | half-life at 200 µM [8]: 14 min | half-life at 200 µM [9]: 20 min | Tmax (Mus musculus [10]): 15 min | t1/2 (Mus musculus [11]): 50.4 min | Stability [12]: < 50% | pIC50 [13]: < 4.00 | recovery at 2 h, 5 µM [14]: < 60% | AUC (Mus musculus [15]): 529 ng·mL·h | remaining at 1 h, 200 µM [16]: 10% | Stability [17]: 72% | remaining at 2 h, 5 µM [18]: 106% | pIC50 [19]: < 4.10 | Cmax (Mus musculus [20]): 998 ng/mL | remaining at 1 h, 200 µM [21]: 12% | remaining at 1 h, 200 µM [22]: 4% | Drug metabolism [23]: 0% | t1/2 (Mus musculus [24]): 137 min
